An excerpt weighted towards active compounds, which were near 1.8% of everything screened.
TbMetRS inhib – Trypanosoma brucei MetRS inhibition; purified T. brucei MetRS, ATP depletion, Kinase-Glo luminescence; inhibition, % at 11.9 µM; hit rate 0.4% among 360,000; AID 624268;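 active means inhibition above a per-plate cutoff of the control wells' mean inhibition plus 3 SD, cut at about 5.5% in these data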
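technique = Kinase-Glo luminescence, ATP depletion format | system = purified MetRS (methionyl-tRNA synthetase) enzyme from Trypanosoma brucei | timing = 15 min preincubation, 2 h reaction, all 25 °C | evaluation = percent inhibition versus plate control medians | dosing = single dose, 11.9 µM final nominal, 0.9% final DMSO | also added = substrates ATP, L-methionine and bulk Escherichia coli tRNA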
Rin1-Abl PPI inh – inhibitors of human Rin1-Abl protein interaction. TR-FRET Rin1/Abl binding, biochemical. inhibition, % at 7.35 µM. hit rate 0.4% among 360,000; in the data active means inhibition above about 5%, passing the limit was not always enough
PG9 binder – PG9 antibody binding by small molecule; hit rate 0.43% among 360,000; TR-FRET gp120-PG9 antibody binding; inhibition, % at 6.7 µM; AID 624416; in the data active means inhibition above about 8.5%
Rev-erbA mod – Rev-erb alpha (human) modulation; activity, % at 10 µM; P20393; hit rate 0.79% among 370,000; Rev-erbα–FITC-DNA binding, fluorescence polarization, 90 min;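 active means activity above about 14%, limit read from the data; passing the limit was not always enough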
Rin1 Abl conf – confirmation of inhibitors of human Rin1-Abl interaction; shares compounds with Rin1-Abl PPI inh; TR-FRET Rin1-Abl binding, purified proteins; hit rate 49% among 1,300; inhibition, % at 7.35 µM; AID 602124
GFP quencher – counter-screen for Rin1-Abl inhibitors: GFP fluorescence quenchers; hit rate 8.5% among 1,300; inhibition, % at 6.75 µM; inhibitors/quenchers counterscreen; shares compounds with Rin1-Abl PPI inh; AID 602125;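 further: ABL1-eGFP fusion protein alone without its partner RIN1-SBP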
GFP quench DR – quenches GFP in dose response, Rin1-Abl counter-screen | shares compounds with Rin1-Abl PPI inh | GFP fluorescence interference/quenching counterscreen | IC50, µM | 230 tested, under 10 active | AID 602182; call rule not given here;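 further: ABL1-eGFP fusion protein alone without its RIN1 binding partner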
A number is an active result; - = inactive; . = not tested or not shown. Unless noted, no stated cut-off is given here; in the data, active means inhibition above about 6.5%; inactive means the rest.

SMILES	TbMetRS inhib	Rin1-Abl PPI inh	PG9 binder	Rev-erbA mod	Rin1 Abl conf	GFP quencher	others
Cc1cc(N2CCN(C(=O)OC(C)(C)C)C[C@H]2C)ccc1N1CC[C@@H](O)C1	.	.	-	-	.	.
CCOC(=O)c1[nH]c(=O)[nH]c1CSCCO	-	8.1	-	-	12	-
Oc1c(Cl)cc(CN2CCOCC2)c2cccnc12	-	7.4	-	-	-	-
CC(C)NC(=O)CC1C(=O)NCCN1CC(c1ccccc1)c1ccccc1 (configuration not stated)	-	8.7	-	-	-	-
CCOc1ccc(CCNc2nc3ccccc3n3c(C)nnc23)cc1OCC	-	-	-	-	.	.
CC(C)N(C(N)=NC(=O)OCc1ccccc1)C(C)C	.	.	.	-	.	.
COc1cccc(CN(C)C(=O)c2cc(S(=O)(=O)N3CCCC3)ccc2C)c1OC	-	8.9	-	-	-	-
CCOC(=O)C1=C(C)OC2(O)c3ccccc3C(=O)C12O (configuration not stated)	-	22	-	-	36	-	GFP quench DR=-
CN(CC(=O)Nc1ccc(C#N)cc1)Cc1ccc(Cl)c(Cl)c1	-	6.1	-	-	-	-
CCn1cc(C(=O)NCCCOC)c(=O)c2cc(S(=O)(=O)N3CCC(C)CC3)ccc21	-	-	-	-	.	.
C[C@]12C=CC(=O)C=C1CCC1C2C(=O)C[C@@]2(C)C1CC[C@]2(O)C(=O)CO (some centres not stated)	.	.	.	-	.	.
CCc1nc(SCC(=O)NCCc2ccc(OC)c(OC)c2)c2c(=O)n(C)c(=O)n(C)c2n1	-	10	-	-	16	-
COc1ccc(OC)c(NC(=O)COc2ccc(S(=O)(=O)N3CCCC3)cc2)c1	-	-	-	-	.	.
C/C(=N\NC(=O)c1ccc2c(c1)OCCO2)c1ccccc1	-	6.5	-	-	-	-
CCOc1ccc(S(=O)(=O)N2CCN(C(=O)CCC(=O)N3CCOCC3)CC2)cc1	-	11	-	-	11	-
COc1cc(NC(=O)c2cc(-c3ccc4c(c3)OCO4)on2)cc(OC)c1OC	-	12	-	-	-	-
O=C1NNC(c2ccccc2)=N/C1=C\c1ccccc1Cl	-	6.8	-	-	8.3	-
N#CC1=C(N)Oc2c(ccc3cccnc23)C1c1ccccc1 (configuration not stated)	-	-	-	-	.	.
CN(C(=O)c1ccc(NC(=O)Cc2ccc(NC(=O)C3CCN(C(=O)C4CCCC4)CC3)cc2)cc1)C1CCCC1	-	22	-	-	27	-	GFP quench DR=-
COc1cccc(NC(=O)CCc2nnc3ccc(N4CCN(c5cccc(OC)c5)CC4)nn23)c1	-	-	.	.	.	.
CCN(CC)c1ccc(C(=C2C=CC(=[N+](CC)CC)C=C2)c2ccc(N(CC)CC)cc2)cc1	-	19.1	-	-	17.4	52.2
Cc1ccc(C(=O)Nc2nnc(S(=O)(=O)N3CCN(c4ccc(F)cc4)CC3)s2)cc1	-	-	-	-	.	.
O=C(CN1C(=O)CCSc2ccc(S(=O)(=O)N3CCOCC3)cc21)Nc1cccc(F)c1	-	16	-	-	15	-
C=C(C)CN1C(=O)C(C)SC1=NN=C1SCC(=O)N1C (configuration not stated)	-	-	-	-	.	.
O=C1C(Nc2ccccc2)=CC(c2ccc(O)cc2)N1c1ccccc1 (configuration not stated)	-	-	-	-	.	.
SMILES	TbMetRS inhib	Rin1-Abl PPI inh	PG9 binder	Rev-erbA mod	Rin1 Abl conf	GFP quencher	others
CCN(CC)CCNc1ncnc2c1sc1nc(N3CCOCC3)c3c(c12)CCCC3	-	11	-	-	-	-
COc1ccc(C(=O)C2CCCN(Cc3cccn3-c3nccs3)C2)cc1OC (configuration not stated)	-	6.0	-	-	-	-
O=C1C(=O)c2ccccc2C(O)=C1c1ccccc1F	-	-	-	-	.	.
COc1ccc(CN2CCC(Oc3ccc(C(=O)N4CCCCC4)cc3)CC2)cc1C	-	15	-	-	10	-
COc1cccc(CNC(=O)[C@H]2CCCN2C(=O)[C@H]2CCCN2C(=O)c2ccc(Cl)cc2)c1	.	.	-	-	.	.
CCCCN1C(=O)C(CC(=O)NCC2CCCCC2)CC(C(=O)N(C(C)C)C(C)C)=C1C (configuration not stated)	-	-	-	-	.	.
CCN(C(=O)COC(=O)CCc1ccc(OC)cc1)c1c(N)n(Cc2ccccc2)c(=O)[nH]c1=O	-	-	-	-	.	.
CN(Cc1ccccc1)S(=O)(=O)c1ccc(Cl)c(C(=O)N2CCC2)c1	-	22	-	-	17	-	GFP quench DR=-
O=C(O)Cn1cc(/C=C/[N+](=O)[O-])c2ccccc21	-	-	-	-	.	.
Cc1onc(-c2ccccc2)c1C(=O)N[C@H]1C(=O)N2[C@@H]1SC(C)(C)[C@@H]2C(=O)O	.	.	.	-	.	.
Cc1noc(NS(=O)(=O)c2ccc(NC(=O)CSc3nc4c(cc3C#N)CCC4)cc2)c1C	-	-	-	-	.	.
CN(C)c1ccc(O)c2c1CC1CC3[C@@H](N(C)C)C(=O)C(C(N)=O)=C(O)[C@]3(O)C(=O)C1=C2O (some centres not stated)	-	15.8	-	-	.	.
Cn1c(SCC(=O)NCc2ccc(F)cc2)nc2ccccc21	-	-	-	-	.	.
Cn1c(=O)c2c(nc(N3CCC(C(N)=O)CC3)n2CCSc2nc3ccccc3s2)n(C)c1=O	-	9.7	-	-	7.0	-
CCOC(=O)C1=C(C)NC2=C(C(=O)CCC2)C1c1cccnc1 (configuration not stated)	-	11	-	-	-	-
Cc1ccc2c(c1)c(=O)c1c3n2CCN(C(=O)CCl)C3CC1 (configuration not stated)	-	9.4	-	-	-	-
CCCCc1c(-c2ccccc2OC)ncn1Cc1cccc(F)c1	.	.	-	-	.	.
O=C(Nc1cccc(C(F)(F)F)c1)c1cccnc1NCCO	-	6.9	-	-	-	-
NC(=O)CNC(=O)C1CCCc2c1[nH]c1ccc(Cl)cc21 (configuration not stated)	-	-	-	-	.	.
CCN(CC)C(=O)n1c(Cc2ccccc2)nc2ccccc21	-	-	-	-	.	.
Cc1ccc(NC(=O)CSc2ncccn2)cc1F	-	-	-	-	.	.
